Screening results from PubChem BioAssay.
In the library only some 2.8% were active in any assay of this set; here they are far more common.
MC4R antagonist: MC4R antagonists of cAMP signaling, primary screen, cell-based, TR-FRET, antagonist arm of biased-ligand search | Melanocortin receptor 4 (Homo sapiens), P32245 | MC4R-expressing cells, MTII-stimulated cAMP, LANCE TR-FRET | inhibition, % at 6.5 µM | hit rate 0.48% among 360,000;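 active = inhibition above its plate's cutoff, the mean of tested wells on that plate plus 3 SD, cut at about 29% in these data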;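 note: 0% = Melanotan II alone and 100% = Melanotan II plus saturating MCL0020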
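system = U2OS cells with stable human MC4R expression | also added = Melanotan II challenge after compound preincubation | dosing = one concentration, 6.5 µM nominal | incubation = compound 30 min, challenge 1 h, detection 1 h | measured by = TR-FRET with Eu-cAMP and labeled anti-cAMP, 671 nm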
MC4R barr agon: MC4R agonists recruiting beta-arrestin, primary screen, cell-based, luminescence, agonist arm of biased-ligand search; Melanocortin receptor 4 (Homo sapiens), P32245; U2OS MC4R beta-arrestin complementation; percent of melanotan II response, DMSO zero; activation, % at 8.9 µM; hit rate 0.98% among 360,000; AID 540308, 2011;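 active = activation above a per-plate cutoff, the mean activation of sample wells on that plate plus 3 SD, cut at about 8% in these data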
EBI2 block: EBI2 receptor antagonists, beta-arrestin recruitment, primary screen, cell-based, luminescence, 7a,25-OHC stimulation, uHTS | G-protein coupled receptor 183 (Homo sapiens), P32249 | 7a,25-OHC stimulated | inhibition, % at 5 µM | hit rate 0.81% among 360,000 | AID 651636, 2012; in the data active = inhibition above about 38%;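 note: enzyme fragment complementation signal reports receptor beta-arrestin coupling in cells; 0% = agonist plus DMSO wells and 100% = wells without agonist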
HTR2A ag: mouse Htr2a agonists via beta-arrestin recruitment, primary screen, cell-based, luminescence. 5-hydroxytryptamine receptor 2A (Mus musculus), P35363. hit rate 0.66% among 360,000. activation, % at 7.6 µM. AID 624169, 2012. CHO-K1 mHTR2A beta-arrestin complementation; percent of 30 µM serotonin response;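 active = activation above a run cutoff, the mean activation of all tested compounds plus 3 SD, cut at about 14% in these data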;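 note: 0% = plate median of compound wells and 100% = 30 µM serotonin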
Target sequence (P35363 whole entry, looked up): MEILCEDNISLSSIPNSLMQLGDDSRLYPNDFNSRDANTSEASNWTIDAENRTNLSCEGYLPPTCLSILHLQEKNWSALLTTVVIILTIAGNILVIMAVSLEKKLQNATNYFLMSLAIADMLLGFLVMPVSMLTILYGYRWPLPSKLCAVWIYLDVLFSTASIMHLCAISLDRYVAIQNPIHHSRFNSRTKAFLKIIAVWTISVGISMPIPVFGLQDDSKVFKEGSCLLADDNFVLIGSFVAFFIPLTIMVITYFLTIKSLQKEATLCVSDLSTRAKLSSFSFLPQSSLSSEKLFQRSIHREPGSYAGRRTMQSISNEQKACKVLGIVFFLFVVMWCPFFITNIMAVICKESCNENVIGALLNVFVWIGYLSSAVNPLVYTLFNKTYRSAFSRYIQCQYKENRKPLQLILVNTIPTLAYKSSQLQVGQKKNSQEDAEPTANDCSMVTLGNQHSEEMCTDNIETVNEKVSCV
MOR ag counter: OPRM1 agonists via beta-arrestin recruitment, confirmation, counter-screen for mouse HTR2A agonist project, cell-based, luminescence, single concentration | hit rate 5.3% among 2,300 | AID 624380, 2012 | shares compounds with HTR2A ag | U2OS OPRM1 beta-arrestin PathHunter; DMSO 0%, DAMGO 9.3 µM 100% | activation, % at 9.3 µM;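 active = mean activation above the mean of DMSO-only wells plus 3 SD, cut at about 0.5% in these data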
m5-HT2A ag conf: mouse HTR2A agonists, beta-arrestin recruitment, confirmation, cell-based, luminescence, CHO-K1 PathHunter, triplicate; shares compounds with HTR2A ag; DMSO 0%, 30 µM serotonin 100%; activation, % at 7.6 µM; hit rate 19% among 2,300;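 active = mean activation across triplicates above the hit threshold derived in the original primary screen, cut at about 15% in these data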
* marks the source's active call; other numbers are inactive results; x = no result given.

SMILES	MC4R antagonist	MC4R barr agon	EBI2 block	HTR2A ag	MOR ag counter	m5-HT2A ag conf
O=C(Nc1ccccc1C(F)(F)F)c1cnccn1	1.4	0.8	-6.6	19.0*	-0.7	2.0
CC(=O)Nc1cccc(-c2ccnc3c2CC(C(=O)Nc2ccc(C(C)C)cc2)O3)c1 (configuration not stated)	6.0	-0.7	0.0	2.2	x	x
Cc1cc(C)c(C(O)c2ncc(-c3cccc(F)c3)[nH]2)c(C)c1 (configuration not stated)	8.9	-0.2	-8.0	2.7	x	x
Cc1ccc(-n2c(N)c(C(N)=O)sc2=S)cc1	1.1	0.3	-7.2	18.8*	-0.7	-4.7
NC(=O)c1ccc(NC(=O)COC(=O)c2ccccc2SCC(=O)N2CCCC2)cc1	1.4	0.8	-6.3	8.8	x	x
CCOC(=O)C1(C)Oc2ccccc2C(C(=O)OC)=C1C(=O)OC (configuration not stated)	3.2	-1.9	1.5	19.7*	-0.7	-3.9
CC(=O)/C(C(=N)N1CCN(c2cccc(Cl)c2)CC1)=C(\C)O	-0.2	0.3	4.8	17.9*	-0.6	-1.7
Cc1ccccc1S(=O)(=O)NC(=O)C1(C)CCN1C(=O)c1ccccc1CCc1ccccc1 (configuration not stated)	-1.4	-0.4	-10.9	-0.8	x	x
COc1ccc(-c2csc(NC(=O)Nc3ccccc3)n2)cc1	2.3	0.9	9.5	18.9*	-0.2	6.9
CCOC(=O)c1c(C)[nH]c(C(=O)OCC(=O)N(CC(C)C)c2c(N)n(Cc3ccccc3)c(=O)[nH]c2=O)c1C	19.7	2.4	5.3	-7.8	x	x
Cc1cc2c(=O)[nH]c(N)nc2[nH]1	4.1	-2.8	-4.3	16.2*	-0.2	0.6
COC(=O)[C@@]12C[C@@H](CC(=O)NCc3cccc4ccccc34)C(=O)N(Cc3ccc4c(c3)OCO4)C1=CCC(C)(C)C2	x	x	11.2	2.1	x	x
COc1ccc(-c2cc(C(=O)NC3CCCC3)c3ccccc3n2)cc1OC	4.5	-0.4	3.6	1.1	x	x
CCOP(=O)(OCC)C(Nc1ccc(OC)cc1)c1ccco1 (configuration not stated)	7.5	-0.4	-7.9	18.8*	-0.5	-3.3
COC1OC(COCc2ccccc2)C(N)C(OCc2ccccc2)C1OCc1ccccc1 (configuration not stated)	0.0	3.9	10.1	-0.2	x	x
COC(=O)[C@]12CCCCC=C1N(Cc1cccc3ccccc13)C(=O)[C@H](CC(=O)N1CCC(c3ccccc3)CC1)C2	x	x	9.1	-0.4	x	x
COc1ccc(N(C(=O)c2cnccn2)C(C(=O)NC2CCCCC2)c2ccc(Cl)cc2)cc1 (configuration not stated)	2.4	0.9	-14.6	5.5	x	x
Cn1c(SCC(=O)Nc2ccc(NC(=O)c3cccs3)cc2)nnc1-c1ccncc1	-0.7	-0.1	-14.2	-4.9	x	x
CCCN(CC(=O)Nc1ccccc1Br)CC(=O)Nc1ccc(F)c(F)c1F	5.9	0.3	5.8	-6.4	x	x
CSc1ccccc1OCc1cc(C(=O)N2CCCC(C)C2)no1 (configuration not stated)	-3.7	-1.9	-0.6	3.9	x	x
CCc1cccc(C)c1NC(=O)CC(C)(C)CC(=O)O	6.7	1.4	0.0	17.7*	-0.5	-2.6
CC(C)c1cccc(-c2ccc3c(c2)S(=O)(=O)c2cccc(C(=O)NCc4ccccc4Cl)c2C3=O)c1	-0.2	-1.6	0.7	-5.6	x	x
COc1cc(C)nc(Oc2ccc(=O)n(C)n2)n1	1.0	-0.4	3.6	15.2*	-0.4	-1.4
COC(=O)[C@@]1(Sc2ccc(C)cc2)CC(=O)N[C@@H]1c1ccc(C(F)(F)F)cc1	x	x	8.6	15.1*	0.8*	3.5
C=C(C)CN(CC)C(=O)CN1C(=O)NC(C)(c2ccc3ccccc3c2)C1=O (configuration not stated)	-2.4	-1.9	-0.8	4.4	x	x
SMILES	MC4R antagonist	MC4R barr agon	EBI2 block	HTR2A ag	MOR ag counter	m5-HT2A ag conf
C[C@@]12CCC3[C@@](CCC4[C@@]3(C)CCC[C@@]4(C)C(=O)N3CCCCC3)(CC1=O)C2 (some centres not stated)	0.3	-0.3	6.2	14.4*	-0.3	-5.1
CC(C)CC1C(=O)N(Cc2cn(CCC3OCCO3)nn2)CCS(=O)(=O)N1Cc1ccc(-c2ccncc2)cc1 (configuration not stated)	10.6	-0.4	-9.6	6.4	x	x
Cc1nn(C)c(Cl)c1CN1CCN(C2CCCC2)C(CCO)C1 (configuration not stated)	5.4	0.1	4.0	24.2*	-0.6	2.0
CC1CCCCN1C(=O)COC(=O)CNC(=O)c1ccc(Cl)cc1Cl (configuration not stated)	18.8	-1.2	-1.1	6.2	x	x
Cc1cccc(C(C)C)c1NC(=O)COC(=O)CN1C(=O)C2CC=CCC2C1=O (configuration not stated)	-3.9	-0.4	-18.8	20.5*	-0.1	5.9
CCOc1ccc(CCNC(=O)c2cc(=O)[nH]c3ccc(S(=O)(=O)N(CC)CC)cc23)cc1OCC	2.2	1.6	-4.6	16.9*	-0.5	0.4
O=C(Nc1ccccc1O)C(c1ccccc1)c1ccccc1	-1.4	1.5	0.0	2.2	x	x
CCOC(=O)C1=CN(Cc2ccco2)S(=O)(=O)NC1CC (configuration not stated)	-1.2	-0.2	-3.3	-5.2	x	x
Cc1cc(C)nc(SCC(=O)Nc2ccc(N3CCOCC3)c(Cl)c2)n1	-5.1	-1.1	-11.6	1.1	x	x
Cc1nc2ccccc2n1CC(=O)OCC(=O)NCc1ccccc1	22.3	0.1	-6.9	14.7*	0.0	3.5
O=C(NCc1ccccc1Cl)[C@H]1CCCN1C(=O)[C@H]1CCCN1C(=O)c1ccccc1	x	x	-4.7	9.5	x	x
N#CC1C(=O)NC(=O)C(C#N)C12CCCc1sccc12 (configuration not stated)	3.6	-1.0	-14.3	7.9	x	x
c1cnc(N2CCN(Cc3c[nH]c4ccccc34)CC2)nc1	3.2	-0.9	1.1	28.9*	-0.5	92.9*
Cc1cccc(NS(=O)(=O)c2ccc(C)c(NS(=O)(=O)c3cccs3)c2)c1	-2.2	-1.5	5.9	8.3	x	x
O=C1c2c(-c3ccc(Br)cc3)noc2CCN1Cc1cn(C2CCCC2)nn1	x	x	6.4	1.4	x	x
O=C(CSc1nc2ccc(Cl)cc2[nH]1)NC1CCCc2ccccc21 (configuration not stated)	14.1	1.1	15.2	-4.0	x	x
CC(=O)Nc1cccc(C(=O)OC(C)C(=O)NC(=O)NC2CCCCC2)c1 (configuration not stated)	4.5	-3.6	-3.3	3.8	x	x
O=C1OCCC1Sc1nc2ccccc2c(=O)n1Cc1ccc(F)cc1 (configuration not stated)	3.5	-0.4	-17.2	-1.9	x	x
